This is a sample that favours compounds with a hit; in the whole collection about 1.3% have one here.
Hep lipid drop: hepatic lipid droplet formation modulation; inhibition, % at 6.5 µM; AML12 mouse hepatocytes, oleate lipid droplets, BODIPY imaging; 0.4% of 240,000 active; AID 1656;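 active means lipid droplet intensity inhibited by at least 50%, with more than 500 cells counted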
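Assay system: AML12 hepatocytes (mouse); Probe or stimulus: oleic acid at 100 µM to induce lipid droplet formation; Dosing: compound at 6.5 µM only; Schedule: compound with oleate, overnight; Detection: fluorescence imaging, 20x objective, two fields per well; Measure: % inhibition of lipid droplet signal.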
STK33 inh: human STK33 kinase inhibition; purified STK33, MBP phosphorylation, ADP-Glo luminescence; inhibition, % at 10 µM; 0.073% of 320,000 active;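 active means inhibition at or above 25%, using the most active replicate where run in duplicate; inactive means inhibition below 25%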
GSK3beta inhib: inhibitors of human GSK3beta kinase. P49841. GST-GSK3beta kinase, ADP-Glo luminescence, 60 min; active compounds read low. activity score (negative = inhibition), % at 10 µM. 0.038% of 300,000 active. AID 2097;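 active means more than half of replicate wells score below -50%, meaning over 50% inhibition versus plate controls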;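 further: 0% = median DMSO wells and -100% = median GW8510 positive control wells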
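Test system: GST-fused GSK3beta enzyme, cell-free | Quantity: 1.6 ng GST-GSK3beta enzyme per well | Reagent: 25 µM ATP with peptide substrate | Schedule: 60 min enzyme reaction, room temperature | Signal: Luminescent ADP-Glo measurement of ADP formed | Read-out basis: Score relative to plate controls | Control set: DMSO and 20 µM GW8510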
LANA-H2B inh: blocks KSHV LANA binding to histone H2A/H2B; Q9QR71; cell-free LANA-H2A/H2B peptide, fluorescence polarization; inhibition, % (no concentration beside the values); 0.6% of 320,000 active; AID 2629; in the data active means inhibition mostly above about 10%, no sharp cut-off; inactive means mostly below about 6.7%
TAG inh: reduces triacylglycerol accumulation in H9c2 cells; inhibition, % at 12.5 µM; AID 651582; 0.66% of 230,000 active; Nile Red lipid (TAG) fluorescence; cells loaded with 200 µM oleic acid;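 active means pattern-corrected inhibition of lipid staining of at least 50% with the nuclear-stain viability signal not falling by more than 50%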;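 further: 0% = DMSO wells and 100% = triacsin C control wells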
GSK3 alpha inh: blocks human GSK-3 alpha kinase | P49840 | ADP-Glo luminescence, 60 min | inhibition, % at 10 µM | 0.1% of 320,000 active;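 active means more than half of replicates show inhibition above 20%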;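 further: GST-tagged GSK-3 alpha with peptide substrate and 25 µM ATP; 0% = DMSO neutral wells and 100% = GW8510 positive control wells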
Target sequence (P49840 whole entry, looked up): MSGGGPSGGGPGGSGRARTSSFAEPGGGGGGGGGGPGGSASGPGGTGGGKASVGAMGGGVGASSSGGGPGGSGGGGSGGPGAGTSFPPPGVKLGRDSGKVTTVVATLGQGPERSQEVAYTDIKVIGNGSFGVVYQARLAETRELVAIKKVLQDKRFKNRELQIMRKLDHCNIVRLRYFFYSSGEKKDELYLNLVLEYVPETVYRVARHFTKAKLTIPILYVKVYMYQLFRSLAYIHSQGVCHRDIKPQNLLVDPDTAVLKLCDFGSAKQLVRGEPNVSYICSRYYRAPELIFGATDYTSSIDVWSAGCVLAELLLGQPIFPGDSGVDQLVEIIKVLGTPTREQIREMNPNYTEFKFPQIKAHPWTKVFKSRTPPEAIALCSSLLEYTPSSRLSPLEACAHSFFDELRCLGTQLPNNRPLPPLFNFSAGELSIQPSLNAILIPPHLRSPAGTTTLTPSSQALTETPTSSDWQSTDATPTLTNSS
Active calls of the source: *; . = not tested or not shown; + = active, no number.

SMILES	Hep lipid drop	STK33 inh	GSK3beta inhib	LANA-H2B inh	TAG inh	GSK3 alpha inh
O=S(=O)(c1ccc(Cl)cc1)N1CCN(Cc2ccc(O)c3ncccc23)CC1	-25	-2	1	4	53*	-5
O=C(c1ccc(F)cc1)N1CCC(O)(c2cccnc2)CC1	.	0	-1	-2	-23	0
O=S(=O)(c1ccccc1)[C@@]1(c2ccccc2)C[C@@H]2ON=C(c3cccc(Br)c3)[C@@H]2C1	.	-2	4	-6	-15	-2
NCCCC(=O)N1c2ccccc2Sc2ccc(Cl)cc21	4	1	1	-3	.	2
O=C(c1ccc(OC2CCN(Cc3ccc(C(F)(F)F)cc3)CC2)cc1)N1CCCCC1	-35	0	2	2	.	-1
Cc1ccc(CN2CCCC(CO)(Cc3ccccc3C)C2)s1 (centres undefined)	-10	0	1	2	-20	-28
CCOc1ccc2c(c1)c1nc3ccccc3nc1n2C	.	-1	-5	39*	.	0
CCOc1cccc(-c2c(C(=O)N/N=C(\C)c3cccnc3)nnn2-c2nonc2N)c1	-40	0	0	1	.	52*
COc1ccccc1/C=C/C(=C1/C(=O)N(c2ccccc2)N=C1C)c1ccc(C)cc1	53*	-1	-1	2	.	-1
Cc1nc(C(=O)N2CCc3c([nH]c4ccccc34)C2c2cc(F)ccc2F)cs1 (centres undefined)	-5	4	1	16*	-18	17
COc1ccc2c(COC(=O)CC3Sc4ccccc4NC3=O)cc(=O)oc2c1 (centres undefined)	0	2	-5	15*	.	-1
Oc1ccc(-n2cccc2/C=N/n2cnnc2)cc1	0	1	0	8	-1	1
CN1CCc2c(sc(NC(=O)c3ccc4ccccc4c3)c2C(N)=O)C1	-27	11	-2	-11	28	1
CC(=O)Nc1ccc2nc(NC(=O)c3ccc([N+](=O)[O-])s3)sc2c1	-14	-2	1	30*	.	-1
Cc1ccc(S(=O)(=O)Oc2ccccc2/C=N/N=C(N)N)cc1	-1	2	-3	38*	.	-1
NC(=O)c1cc([N+](=O)[O-])ccc1NCc1cccc([N+](=O)[O-])c1	.	0	.	3	-10	44
CSCCC(NS(=O)(=O)c1ccc(Cl)c(Cl)c1)C(=O)O (centres undefined)	8	12	3	17*	14	2
CN(CC(=O)Nc1cccc(F)c1)C(=O)c1cn(-c2ccccc2)nc1-c1ccc(Cl)cc1	.	0	.	156*	24	-1
CC1=C(C(N)=O)C(c2ccc(Br)cc2)n2nc(CCCO)nc2N1 (centres undefined)	-1	1	-2	16*	.	3
COc1ccc(CN2CCN(C(=O)c3ccco3)CC2)cc1OCc1ccccc1	.	-1	-3	5	-11	-2
CCCCSc1nnc(CCC)n1N	3	0	-3	-8	2	0
COc1ccc(N2CCN(S(=O)(=O)c3cnc[nH]3)CC2)cc1	5	-2	1	33*	-5	-5
COc1ccc(S(=O)(=O)N(C)[C@H]2C[C@H]3c4cc(N5CCN(C)CC5)ccc4CCN3C(=O)[C@H]2[C@H](C)O)cc1	.	.	.	.	5	.
S=C(Nc1cccnc1)Nc1cccc2cnccc12	4	27*	-3	1	5	59*
CCCCCC(=O)Nc1cccc(C2=NOC3(C2)C[C@@H](C(N)=O)N(C(=O)CC(c2ccccc2)c2ccccc2)C3)c1 (some centres undefined)	-15	0	3	2	10	3
SMILES	Hep lipid drop	STK33 inh	GSK3beta inhib	LANA-H2B inh	TAG inh	GSK3 alpha inh
CCC(=O)c1ccc(CCCCCC(=O)O)s1	2	-2	0	1	-1	-1
Cc1ccnc(NC(=O)CCC(=O)N(CC(=O)NCc2ccccc2)Cc2ccccc2)c1	20	-1	-3	5	.	15
O=C(CC1C[C@H](C(=O)N2CCOCC2)[C@@]2(CCC3CCCC3)c3[nH]c4ccccc4c3CCN2C1=O)NCCc1ccccn1 (some centres undefined)	.	0	.	105*	18	2
O=C(c1cccc2ccccc12)N1CCCCC1	-5	1	-1	11*	7	-1
CCOc1ccc(NC(=S)NCCCN2CCN(C3CCCCC3)CC2)cc1	-6	0	-2	+	.	3
CCn1c(CN2CCOCC2)nnc1SCC(=O)Nc1ccc(C)cc1	0	-1	3	0	0	-4
Nc1nc(NCCCN2CCOCC2)nc(Nc2ccc(Cl)cc2)c1[N+](=O)[O-]	-6	1	-27	4	18	57*
COc1ccc(N=Nc2ccc(O)c3ncccc23)cc1	-31	1	-17	-7	77*	0
CC(=O)Nc1ccc(S(=O)(=O)N(C)CC(=O)NC2CCCCCCC2)cc1	.	-2	.	-1	1	-2
O=C(CN(C(=O)c1csnn1)c1cccc2ccccc12)NCc1ccc(F)cc1	-3	-1	2	20*	.	-2
Cc1nn(C(=O)CNC(=O)c2ccccc2)c(C)c1C	5	-1	-1	9.6*	-6	-1
O=C(CC1C(=O)NCCN1Cc1ccccc1C(F)(F)F)NC1CCCCCC1 (centres undefined)	-3	-1	2	0	.	2
O=C(CN1CCN(c2ccc(F)cc2)CC1)Nc1ccc(F)c(F)c1	-9	1	1	1	-6	-1
Cc1c(C(=O)N/N=C/c2ccc(O)c(Br)c2)sc(N)c1C#N	-17	8	.	4	.	23
O=C(Nc1nc(-c2ccc(Cl)cc2Cl)cs1)C1CCCO1 (centres undefined)	54*	-2	-1	6	.	-3
CCC(=O)c1ccc(OCc2ccc(C(=O)OC)cc2)cc1	17	0	0	14*	-26	3
COc1cc2ccccc2cc1C(=O)Nc1sc2c(c1C(N)=O)CCN(C(C)C)C2	-20	1	-1	-2	54*	1
Cc1ncoc1C(=O)N1CCCC(CCC(=O)NCc2ccccc2F)C1 (centres undefined)	0	-2	-1	-2	8	-2
COc1ccc2nc(N(CCN(C)C)C(=O)c3ccc4ncsc4c3)sc2c1	.	.	.	.	-4	.
O=C(CSCc1ccccc1)N1CCN(S(=O)(=O)c2cccc(F)c2)CC1	.	0	-3	-3	12	-2
CN(C)/C=C1\C(=O)Nc2ccccc21	-2	-1	1	4	-2	1
CC(C)=CCC/C(C)=C/CNC(=O)C[C@H]1C[C@H](C(=O)N2CCOCC2)[C@@]2(CCC3CCCC3)c3[nH]c4cc(-c5ccco5)ccc4c3CCN2C1=O	.	.	.	.	62*	.
Cc1ccc(NC(=O)NC2=NN(c3ccccc3)C(=O)/C2=C2/CCCN2C)cc1	18	-2	0	1	5	2
CCS(=O)(=O)c1ccc2oc(SCC(=O)c3c(N)n(C4CC4)c(=O)[nH]c3=O)nc2c1	.	0	.	47*	-15	-1
Nc1nonc1-n1nnc(C(=O)N/N=C/c2ccccc2Cl)c1CN1CCOCC1	-14	0	-2	7	.	50*

Screens from PubChem BioAssay.
